Assay results as given in ChEMBL document CHEMBL1240485, “Glycopeptide dendrimer colchicine conjugates targeting cancer cells” (Bioorg Med Chem, 2010).
The source made the active and inactive calls. The rule behind the calls is not given here. Bridge positions count the residues as written; N and C are the ends. Square brackets hold non-standard residues; d marks the D form. Peptide text beside a SMILES is read from it. I, II: the chains in the order shown. * marks the point of attachment. X1 = COc1cc2c(c(OC)c1OC)-c1ccc(OC)c(=O)cc1[C@@H](N(C(C)=O)C(=O)[C@H](CS)N*)CC2; X2 = O=C(CCS[C@@H]1O[C@H](CO)[C@H](O)[C@H](O)[C@H]1O)*; βGal = OC[C@H]1O[C@@H](*)[C@H](O)[C@@H](O)[C@H]1O; Dap = NC[C@H](N)C(=O)O; Mpa = O=C(O)CCS

Columns and labels:
MEF = assay: Cytotoxicity against MEF cells assessed as dead cells at 5 uM after 48 hrs by visual cell counting under the microscope; details: mouse
Jurkat [1] = assay: Cytotoxicity against human Jurkat cells assessed as dead cells at 5 uM after 48 hrs by propidium iodide-based FACS flow cytometry; format: functional
In short: (§1)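 Jurkat cells were grown in RPMI with 10% FCS, penicillin/streptomycin and L-glutamine at 37 °C and 5% CO2. They were seeded at 50,000 cells/mL and cultured overnight, then given compound from sterile water stock and held 48 h. Propidium iodide was added 2 min before FACS (excitation 488 nm). Dead cells were counted at 5 µM final. LD50 was derived from dose–response curves.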

Jurkat [2] = assay: Cytotoxicity against human Jurkat cells after 48 hrs; format: functional; details: read-out: LD50 (the source's name)
In short: as §1

Jurkat [3] = assay: Cytotoxicity against human Jurkat cells at 5 uM after 48 hrs; format: functional, cell-based
In short: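 Jurkat cells (RPMI, 10% FCS, 37 °C, 5% CO2) seeded at 50,000 cells per mL, grown overnight, then dosed with colchicine–dendrimer conjugate at 5 μM final from sterile water stock. After 48 h, propidium iodide added 2 min before FACS (excitation 488 nm); dead vs healthy cells counted, reported as % dead cells.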

Compound	Activity (MEF) [%]	Activity (Jurkat [1])	CC50 (Jurkat [2]) [µM]	Activity (Jurkat [3])
COc1cc2c(c(OC)c1OC)-c1ccc(OC)c(=O)cc1[C@@H](N(C(C)=O)C(=O)[C@H](CS)NC(=O)[C@H](CC(=O)O)NC(=O)[C@H](CC(C)C)NC(=O)[C@H](Cc1ccc(O)cc1)NC(=O)[C@@H](NC(=O)[C@H](CNC(=O)[C@H](C)NC(=O)[C@H](CO)NC(=O)[C@H](CC(=O)O)NC(=O)[C@H](Cc1ccccc1)NC(=O)CCS[C@@H]1O[C@H](CO)[C@H](O)[C@H](O)[C@H]1O)NC(=O)[C@H](C)NC(=O)[C@H](CO)NC(=O)[C@H](CC(=O)O)NC(=O)[C@H](Cc1ccccc1)NC(=O)CCS[C@@H]1O[C@H](CO)[C@H](O)[C@H](O)[C@H]1O)[C@@H](C)O)CC2 (I: [Mpa](βGal)FDSA[Dap]TYLD-X1 / II: [Mpa](βGal)FDSA; amide I:6-II:C) [listing 1 of 2 here]	68	–	–	–
COc1cc2c(c(OC)c1OC)-c1ccc(OC)c(=O)cc1[C@@H](N(C(C)=O)C(=O)[C@H](CS)NC(=O)[C@H](CC(=O)O)NC(=O)[C@H](CC(C)C)NC(=O)[C@H](Cc1ccc(O)cc1)NC(=O)[C@@H](NC(=O)[C@H](CNC(=O)[C@H](C)NC(=O)[C@H](CO)NC(=O)[C@H](CC(=O)O)NC(=O)[C@H](Cc1ccccc1)NC(=O)CCS[C@@H]1O[C@H](CO)[C@H](O)[C@H](O)[C@H]1O)NC(=O)[C@H](C)NC(=O)[C@H](CO)NC(=O)[C@H](CC(=O)O)NC(=O)[C@H](Cc1ccccc1)NC(=O)CCS[C@@H]1O[C@H](CO)[C@H](O)[C@H](O)[C@H]1O)[C@@H](C)O)CC2 (I: [Mpa](βGal)FDSA[Dap]TYLD-X1 / II: [Mpa](βGal)FDSA; amide I:6-II:C) [listing 2 of 2 here]	–	<=91%	1.53	–
COc1cc2c(c(OC)c1OC)-c1ccc(OC)c(=O)cc1[C@@H](N(C(C)=O)C(=O)[C@H](CS)NC(=O)[C@H](CC(=O)O)NC(=O)[C@H](CC(C)C)NC(=O)[C@H](Cc1ccc(O)cc1)NC(=O)[C@@H](NC(=O)[C@H](CNC(=O)[C@H](C)NC(=O)[C@H](CO)NC(=O)[C@H](CC(N)=O)NC(=O)[C@H](Cc1ccccc1)NC(=O)CCS[C@@H]1O[C@H](CO)[C@H](O)[C@H](O)[C@H]1O)NC(=O)[C@H](C)NC(=O)[C@H](CO)NC(=O)[C@H](CC(N)=O)NC(=O)[C@H](Cc1ccccc1)NC(=O)CCS[C@@H]1O[C@H](CO)[C@H](O)[C@H](O)[C@H]1O)[C@@H](C)O)CC2 (I: [Mpa](βGal)FNSA[Dap]TYLD-X1 / II: [Mpa](βGal)FNSA; amide I:6-II:C) [listing 1 of 2 here]	6	–	–	–
COc1cc2c(c(OC)c1OC)-c1ccc(OC)c(=O)cc1[C@@H](N(C(C)=O)C(=O)[C@H](CS)NC(=O)[C@H](CC(=O)O)NC(=O)[C@H](CC(C)C)NC(=O)[C@H](Cc1ccc(O)cc1)NC(=O)[C@@H](NC(=O)[C@H](CNC(=O)[C@H](C)NC(=O)[C@H](CO)NC(=O)[C@H](CC(N)=O)NC(=O)[C@H](Cc1ccccc1)NC(=O)CCS[C@@H]1O[C@H](CO)[C@H](O)[C@H](O)[C@H]1O)NC(=O)[C@H](C)NC(=O)[C@H](CO)NC(=O)[C@H](CC(N)=O)NC(=O)[C@H](Cc1ccccc1)NC(=O)CCS[C@@H]1O[C@H](CO)[C@H](O)[C@H](O)[C@H]1O)[C@@H](C)O)CC2 (I: [Mpa](βGal)FNSA[Dap]TYLD-X1 / II: [Mpa](βGal)FNSA; amide I:6-II:C) [listing 2 of 2 here]	–	19%	5.52	–
COc1cc2c(c(OC)c1OC)-c1ccc(OC)c(=O)cc1[C@@H](N(C(C)=O)C(=O)[C@H](CS)NC(=O)[C@H](CCCCNC(=O)CCS[C@@H]1O[C@H](CO)[C@H](O)[C@H](O)[C@H]1O)NC(=O)[C@H](Cc1ccccc1)NC(=O)[C@H](CCCNC(=N)N)NC(=O)[C@H](CC(N)=O)NC(=O)[C@H](CNC(=O)[C@@H](NC(=O)[C@H](CCC(=O)O)NC(=O)[C@H](CC(=O)O)NC(=O)CNC(=O)CCS[C@@H]1O[C@H](CO)[C@H](O)[C@H](O)[C@H]1O)[C@@H](C)O)NC(=O)[C@@H](NC(=O)[C@H](CCC(=O)O)NC(=O)[C@H](CC(=O)O)NC(=O)CNC(=O)CCS[C@@H]1O[C@H](CO)[C@H](O)[C@H](O)[C@H]1O)[C@@H](C)O)CC2 (I: [Mpa](βGal)GDET[Dap]NRFK(X2)-X1 / II: [Mpa](βGal)GDET; amide I:6-II:C)	–	–	–	inactive
COc1cc2c(c(OC)c1OC)-c1ccc(OC)c(=O)cc1[C@@H](N(C(C)=O)C(=O)[C@H](CS)NC(=O)[C@H](CCCCNC(=O)CCS[C@@H]1O[C@H](CO)[C@H](O)[C@H](O)[C@H]1O)NC(=O)[C@H](Cc1ccccc1)NC(=O)[C@H](CCCNC(=N)N)NC(=O)[C@H](CC(N)=O)NC(=O)[C@H](CNC(=O)[C@@H](NC(=O)[C@H](CCC(=O)O)NC(=O)[C@H](CC(N)=O)NC(=O)CNC(=O)CCS[C@@H]1O[C@H](CO)[C@H](O)[C@H](O)[C@H]1O)[C@@H](C)O)NC(=O)[C@@H](NC(=O)[C@H](CCC(=O)O)NC(=O)[C@H](CC(N)=O)NC(=O)CNC(=O)CCS[C@@H]1O[C@H](CO)[C@H](O)[C@H](O)[C@H]1O)[C@@H](C)O)CC2 (I: [Mpa](βGal)GNET[Dap]NRFK(X2)-X1 / II: [Mpa](βGal)GNET; amide I:6-II:C)	–	–	–	inactive
COc1cc2c(c(OC)c1OC)-c1ccc(OC)c(=O)cc1[C@@H](N(C(C)=O)C(=O)[C@H](CS)NC(=O)[C@H](CC(=O)O)NC(=O)[C@H](Cc1cnc[nH]1)NC(=O)[C@H](CCCNC(=N)N)NC(=O)[C@@H](NC(=O)[C@H](CNC(=O)[C@H](C)NC(=O)[C@H](Cc1cnc[nH]1)NC(=O)[C@H](CCCNC(=N)N)NC(=O)CNC(=O)CCS[C@@H]1O[C@H](CO)[C@H](O)[C@H](O)[C@H]1O)NC(=O)[C@H](C)NC(=O)[C@H](Cc1cnc[nH]1)NC(=O)[C@H](CCCNC(=N)N)NC(=O)CNC(=O)CCS[C@@H]1O[C@H](CO)[C@H](O)[C@H](O)[C@H]1O)[C@@H](C)O)CC2 (I: [Mpa](βGal)GRHA[Dap]TRHD-X1 / II: [Mpa](βGal)GRHA; amide I:6-II:C) [listing 1 of 2 here]	51	–	–	–
COc1cc2c(c(OC)c1OC)-c1ccc(OC)c(=O)cc1[C@@H](N(C(C)=O)C(=O)[C@H](CS)NC(=O)[C@H](CC(=O)O)NC(=O)[C@H](Cc1cnc[nH]1)NC(=O)[C@H](CCCNC(=N)N)NC(=O)[C@@H](NC(=O)[C@H](CNC(=O)[C@H](C)NC(=O)[C@H](Cc1cnc[nH]1)NC(=O)[C@H](CCCNC(=N)N)NC(=O)CNC(=O)CCS[C@@H]1O[C@H](CO)[C@H](O)[C@H](O)[C@H]1O)NC(=O)[C@H](C)NC(=O)[C@H](Cc1cnc[nH]1)NC(=O)[C@H](CCCNC(=N)N)NC(=O)CNC(=O)CCS[C@@H]1O[C@H](CO)[C@H](O)[C@H](O)[C@H]1O)[C@@H](C)O)CC2 (I: [Mpa](βGal)GRHA[Dap]TRHD-X1 / II: [Mpa](βGal)GRHA; amide I:6-II:C) [listing 2 of 2 here]	–	91%	1.5	–
CC[C@H](C)[C@H](NC(=O)[C@@H]1CCCN1C(=O)[C@H](CNC(=O)[C@@H]1CCCN1C(=O)CNC(=O)[C@H](CC(=O)O)NC(=O)[C@H](CCCCNC(=O)CCS[C@@H]1O[C@H](CO)[C@H](O)[C@H](O)[C@H]1O)NC(=O)CCS[C@@H]1O[C@H](CO)[C@H](O)[C@H](O)[C@H]1O)NC(=O)[C@@H]1CCCN1C(=O)CNC(=O)[C@H](CC(=O)O)NC(=O)[C@H](CCCCNC(=O)CCS[C@@H]1O[C@H](CO)[C@H](O)[C@H](O)[C@H]1O)NC(=O)CCS[C@@H]1O[C@H](CO)[C@H](O)[C@H](O)[C@H]1O)C(=O)N[C@@H](CCC(=O)O)C(=O)N[C@H](C(=O)N[C@@H](CS)C(=O)N(C(C)=O)[C@H]1CCc2cc(OC)c(OC)c(OC)c2-c2ccc(OC)c(=O)cc21)C(C)C (I: [Mpa](βGal)K(X2)DGP[Dap]PIEV-X1 / II: [Mpa](βGal)K(X2)DGP; amide I:6-II:C)	–	–	–	inactive
CC[C@H](C)[C@H](NC(=O)[C@@H]1CCCN1C(=O)[C@H](CNC(=O)[C@@H]1CCCN1C(=O)CNC(=O)[C@H](CC(N)=O)NC(=O)[C@H](CCCCNC(=O)CCS[C@@H]1O[C@H](CO)[C@H](O)[C@H](O)[C@H]1O)NC(=O)CCS[C@@H]1O[C@H](CO)[C@H](O)[C@H](O)[C@H]1O)NC(=O)[C@@H]1CCCN1C(=O)CNC(=O)[C@H](CC(N)=O)NC(=O)[C@H](CCCCNC(=O)CCS[C@@H]1O[C@H](CO)[C@H](O)[C@H](O)[C@H]1O)NC(=O)CCS[C@@H]1O[C@H](CO)[C@H](O)[C@H](O)[C@H]1O)C(=O)N[C@@H](CCC(=O)O)C(=O)N[C@H](C(=O)N[C@@H](CS)C(=O)N(C(C)=O)[C@H]1CCc2cc(OC)c(OC)c(OC)c2-c2ccc(OC)c(=O)cc21)C(C)C (I: [Mpa](βGal)K(X2)NGP[Dap]PIEV-X1 / II: [Mpa](βGal)K(X2)NGP; amide I:6-II:C)	–	–	–	inactive
COc1cc2c(c(OC)c1OC)-c1ccc(OC)c(=O)cc1[C@@H](NC(C)=O)CC2 [COLCHICINE]	57	85%	0.02	–
